Bioassay records from PubChem.
Only some compounds are listed: those with a hit (about 1.8% of all), similar ones and a draw of the others.
SIAE primary – human SIAE inhibition, primary screen; inhibition, % at 9.66 µM; hit rate 0.69% among 370,000; SIAE FP-Rh probe binding, fluorescence polarization;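 active means inhibition above a cutoff: mean of compounds within the control limits plus 3 SD of those, cut at about 17% in these data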;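 further: 0% = plate median of compound wells and 100% = probe without SIAE protein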
TCR-CD3 inh – inhibitors of human TCR-CD3 interaction; TAMRA-labeled TCR probe fluorescence, biochemical; inhibition, % at 9.4 µM; hit rate 0.37% among 360,000; in the data active means inhibition above about 19%;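 further: recombinant mutant TCR 2C K166C tagged with TAMRA read by polarization; 0% = receptor in buffer alone and 100% = receptor with positive control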
ABHD4 inh – inhibitors of mouse ABHD4. Q8VD66. purified mABHD4, FP-Rh probe fluorescence polarization. inhibition, % at 8.92 µM. hit rate 0.54% among 370,000;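 active means inhibition exceeding the mean over every tested compound plus 3 SD, cut at about 30% in these data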;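 further: 0% = plate median of compound wells and 100% = S159A mutant with DMSO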
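Assay system: wild-type mouse ABHD4 protein; compound: single nominal dose of 8.92 µM, 0.89% DMSO final; schedule: 45 min + 60 min at 25 °C; measured by: FP readout, ex 525 nm / em 598 nm; evaluation: % inhibition of FP-Rh probe binding versus controls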
DDE Tn7 FP inh – inhibitors of Tn7 peptide binding to human fibrin DD(E); hit rate 0.13% among 370,000; AID 720508; inhibition, % at 8.3 µM; FP displacement of FITC-Tn7 peptide from fibrin DD(E); 0% = median of compound wells per plate; P02675;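 active means inhibition above the mean of compounds falling within the control limits plus 3 SD of them, cut at about 14% in these data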;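 further: 0% = plate median of compound wells and 100% = 10 µM Aha-Tn7 peptide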
Target sequence (P02675 whole entry, looked up): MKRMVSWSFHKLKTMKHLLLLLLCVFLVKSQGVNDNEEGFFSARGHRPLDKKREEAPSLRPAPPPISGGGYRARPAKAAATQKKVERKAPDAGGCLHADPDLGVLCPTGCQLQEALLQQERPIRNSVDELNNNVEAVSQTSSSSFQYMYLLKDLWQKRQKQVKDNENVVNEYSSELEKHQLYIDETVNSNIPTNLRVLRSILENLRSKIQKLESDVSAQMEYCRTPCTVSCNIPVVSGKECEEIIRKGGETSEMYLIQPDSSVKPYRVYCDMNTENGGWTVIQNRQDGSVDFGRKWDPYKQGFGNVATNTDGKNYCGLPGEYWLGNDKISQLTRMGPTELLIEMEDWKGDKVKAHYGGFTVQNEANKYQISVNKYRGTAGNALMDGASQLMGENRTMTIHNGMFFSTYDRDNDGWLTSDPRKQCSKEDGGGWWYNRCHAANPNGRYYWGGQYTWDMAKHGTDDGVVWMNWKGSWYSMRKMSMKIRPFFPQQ
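Test system – human fibrin DD(E) · Times – 10 min preincubation, 3 h with tracer, room temperature · Detection – fluorescence polarization of the labelled Tn7 tracer · Measure – percent inhibition normalized to high-control wells · Benchmarks – high control wells with 10 µM unlabelled Aha-Tn7 peptide (full inhibition) · Repeats – singlicate testing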
DDE Tn6 FP inh – inhibitors of Tn6 peptide binding to human fibrin DD(E). hit rate 0.21% among 370,000. P02675. Fibrin DD(E) TRITC-Tn6 fluorescence polarization displacement. inhibition, % at 8.3 µM;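 active means inhibition above a per-campaign cutoff: mean of compounds within control limits plus 3 SD, cut at about 15% in these data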;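 further: 0% = median of all compound wells on the plate and 100% = blocking peptide control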
HTRA1 inhibitor – HTRA1 (human) protease inhibition. Q92743. recombinant HTRA1, FP-rhodamine activity-based probe, fluorescence polarization. inhibition, % at 5.96 µM. hit rate 0.5% among 340,000. AID 504803; in the data active means inhibition above about 36%;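 further: 0% = enzyme with DMSO and 100% = wells lacking enzyme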
ABHD4 confirm – confirmation of mouse ABHD4 inhibitors; shares compounds with ABHD4 inh; purified mABHD4, FP-Rh probe fluorescence polarization; inhibition, % at 8.92 µM; hit rate 55% among 1,800;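 active means mean inhibition across replicates above the hit cutoff set in the primary screen, cut at about 30% in these data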;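 further: 0% = wild-type ABHD4 with DMSO and 100% = catalytically dead S159A mutant with DMSO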
Active calls of the source: *; x = not tested or not shown; ! = a repeat was not active.

SMILES	SIAE primary	TCR-CD3 inh	ABHD4 inh	DDE Tn7 FP inh	DDE Tn6 FP inh	HTRA1 inhibitor	ABHD4 confirm
Nc1ccc2c(O)cc(S(=O)(=O)O)cc2c1	-15	14	39*	0	-32	25	26
Cc1cccc(C)c1NC(=S)NC(C)(C)CO	4	2	-2	-6	2	6	x
Cc1cc(C)c(S(=O)(=O)/N=C2\C=C(NS(=O)(=O)c3ccccc3)C(=O)c3ccccc32)c(C)c1	9	-10	45*	-2	-2	13	42*
O=C(O)c1ccc(NC2=C/C(=N/S(=O)(=O)c3ccccc3)c3ccccc3C2=O)cc1	9	8	48*	1	-6	34	66*
CCOC(=O)c1c(C)[nH]c(C2=NNC(=Nc3ccccc3)SC2)c1C	15	3	8	1	6	10	x
Nc1ccc2nc(-c3cccs3)[nH]c2c1	11	-11	31*	5	0	7	30*
O=C(CNc1cccc2ccccc12)N/N=C/c1ccccn1	16	3	39*	0	1	x	31*
COCC(C)N1CC(O)=C(c2nc(-c3ccc(Cl)cc3)cs2)C1=N (stereo not drawn)	6	0	32*	7	10	8	29
CC[C@@H](C)[C@@H]1CN([C@@H](CN2CCC[C@H]2CN2C(N)=NC[C@H]2CC(C)C)C(C)C)C(=N)N1CCc1ccc(Cl)c(Cl)c1	6	-7	35*	9	2	9	46*
CCN(CC)S(=O)(=O)c1ccc(O)c(C(=O)OCC(=O)N2c3ccccc3CC2C)c1 (stereo not drawn)	9	3	56*	-5	8	-10	58*
CC(=NNC(=S)N1CCCC1)c1ccccn1	1	4	6	1	-5	4	x
O=C(c1ccccc1N1CCOCC1)N1CCCC(Nc2ccc(F)cc2)C1 (stereo not drawn)	9	7	3	0	2	3	x
C/C(=N\Nc1ccc(Cl)c(C(=O)O)c1)c1ccc[nH]1	10	-7	35*	-3	1	17	50*
CCOC(=O)CSc1nc2sc3c(c2c(=O)n1-c1ccccc1)CCN(C)C3	1	-3	0	-5	-3	-6	x
O=C(O)c1ccc2c(c1)C(=O)N(c1ccc(Nc3ccccc3)cc1)C2=O	8	-1	31*	-1	0	13	18
CCOc1cc(Br)cc(C(c2c(C(=O)O)[nH]c3ccccc23)c2c(C(=O)O)[nH]c3ccccc23)c1O	9	4	61*	6	7	18	68*
CCOC(=O)COc1ccc(/C=C2/C(=O)NN(c3ccc(F)cc3)C2=O)cc1OC	4	3	11	-3	-4	-3	x
CCCCn1c(SCC(=O)c2ccccc2)nc2ccsc2c1=O	3	5	-5	-1	-3	-8	x
Oc1ccc(C[C@H]2CNC(=S)N2C[C@H]2CCCN2C[C@H](Cc2ccccc2)N2C[C@H](Cc3ccccc3)N(CC3CCCCC3)C2=S)cc1	-3	1	-3	3	-2	x	x
O=C1CC[C@@]23CCCN2C(=O)CCCC3C1 (stereo partly drawn)	0	8	4	1	1	2	x
COc1cccc(=O)c2c(C)n(-c3ccc(C(=O)O)cc3)c(C)c12	-2	0	30*	-4	-1	11	16
CCNc1nc2c(c(=O)[nH]c(=O)n2C)n1CCCc1ccccc1	0	2	-11	4	-6	4	x
Cc1cc(O)c(-c2cc(O)c(C)cc2O)cc1O	10	5	32*	-5	-7	9	26
CN(C)c1cccc(/C=C2\CC3(OC(=O)c4cccc(F)c4)CCCN2C3)c1 (stereo not drawn)	-2	x	6	-3	-5	x	x
COc1ccccc1N(C(C)=O)C1=C(Cl)C(=O)c2ccccc2C1=O	6	3	39*	5	-6	23	46*
SMILES	SIAE primary	TCR-CD3 inh	ABHD4 inh	DDE Tn7 FP inh	DDE Tn6 FP inh	HTRA1 inhibitor	ABHD4 confirm
C=C[C@H]1CN2CC[C@H]1C[C@H]2[C@H](O)c1ccnc2ccc(OC)cc12	-5	0	4	0	-4	1	x
CN1c2ccsc2/C(=N/Nc2ccccc2)CS1(=O)=O	5	-4	32*	2	5	33	5
O=[N+]([O-])c1ccc(Cl)c2cccnc12	4	-1	-7	1	0	1	x
COc1cccc(C(C(=O)NC2CCCC2)N2CCN(c3cc(C)ccc3C)CC2)c1OC (stereo not drawn)	2	1	48*	-11	-3	x	6
NNc1nc2c(F)cc(F)cc2s1	8	2	45*	-7	-1	13	9
Cc1ccc(F)c(CNC(=O)C2(C)CCCN2C(=O)C(C)C)c1F (stereo not drawn)	0	-1	-3	-4	-4	x	x
Cc1ccccc1-c1ccc(/C=C2/SC(N3CCOCC3)=NC2=O)o1	-5	-5	2	-9	-5	-5	x
COc1ccc2nc(NC(=O)Nc3cccc4ccccc34)sc2c1	-1	-3	30*	-3	-10	-2	-1
CN(C(=O)c1cc2c(cc1Br)OCO2)c1cccc2ccccc12	11	-5	-6	-1	-1	5	x
COc1ccc(NC(=O)N(C)C[C@@H]2OCc3cnnn3CCCC(=O)N([C@@H](C)CO)C[C@H]2C)cc1	7	3	3	0	2	6	x
Cc1nnc(C)n1/N=C/c1c(O)ccc2ccccc12	-4	4	-3	0	1	4	x
CCC[C@@H](CN1CCC[C@H]1CN1C(N)=NC[C@H]1CC(C)C)N1C[C@@H]([C@H](C)CC)N(CCc2ccc(Cl)c(Cl)c2)C1=N	6	-3	38*	-4	-1	-1	34*
CCOC(=O)c1sc(N/N=C/c2ccc(N(C)C)cc2)nc1C	12	-6	32*	1	0	18	9
CC(=O)Oc1ccc(C(=O)OCC(=O)c2c(N)n(C)c(=O)n(C)c2=O)cc1OC(C)=O	5	0	46*	-2	0	13	4
Cc1cccc(Cc2c(C)nc3c(C(=O)N4CCN(Cc5ccc6c(c5)OCO6)CC4)cnn3c2C)c1	-2	4	36*	5	2	-7	38*
COC(=O)[C@]12C[C@H](CC(=O)NCCCCc3ccccc3)C(=O)N(Cc3cccc4ccccc34)C1=C[C@H](C(C)(C)C)O[C@@H]2C	2	x	-12	1	-4	x	x
CCCCNCc1cc(OCC)c(OCC)cc1Br	5	0	0	8	1	x	x
C/C(=N\NC(=O)c1ccc(N)cc1)C1CC1	4	9	0	-2	3	5	x
CCOC(=O)C1=C(C)N=C2c3ccccc3C(=O)C2C1c1ccccc1 (stereo not drawn)	2	-3	34*	-3	-1	-1	37*
CCc1ccc(N2CC(C(=O)N/N=C/c3ccccc3OC)CC2=O)cc1 (stereo not drawn)	8	-7	-3	3	-3	-23	x
Nc1ncc(N=Nc2cc(C(=O)O)ccc2Cl)s1	-3	4	42*	2	3	5	62*
Cc1ccc(/C=N/NC(=O)CSc2nc3ccccc3s2)o1	4	1	1	3	1	-2	x
